Data reported in ChEMBL document CHEMBL1156396, “Antifungal alkyl amino alcohols from the tropical marine sponge Haliclona n. sp” (2001).
Calls of active or inactive are those of the source. No cut-off for these calls is given here.

What was measured:
Amorphotheca resinae = assay: Antifungal activity against Cladosporium resinae at 0.12 mg after 24 hrs by paper disk assay; format: functional; conditions: for zone of inhibition at 120 µg/disc: read-out: IZ
Procedure, shortened: (§1)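 Paper disk diffusion: 6 mm diameter disks loaded with 0.12 mg test substance, placed on plates seeded with the test organism and incubated 24 h at 28 °C; activity scored as diameter of growth-inhibition zone (mm).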

[1] = system: Trichophyton mentagrophytes; assay: Antifungal activity against Trichophyton mentagrophytes at 0.12 mg after 24 hrs by paper disk assay; format: functional; conditions: for zone of inhibition at 120 µg/disc: read-out: IZ; procedure, shortened: as §1
Escherichia coli = assay: Antibacterial activity against Escherichia coli at 0.12 mg after 24 hrs by paper disk assay; format: functional, organism-based; procedure, shortened: as §1
Bacillus subtilis = assay: Antibacterial activity against Bacillus subtilis at 0.12 mg after 24 hrs by paper disk assay; format: functional; procedure, shortened: as §1
Candida albicans = assay: Antifungal activity against Candida albicans at 0.12 mg after 24 hrs by paper disk assay; format: functional, organism-based; procedure, shortened: as §1

Row | Structure (SMILES) | inhibition zone (IZ) (Amorphotheca resinae) | inhibition zone (IZ) [1] | inhibition zone (IZ) (Escherichia coli) | inhibition zone (IZ) (Bacillus subtilis) | inhibition zone (IZ) (Candida albicans) | zone of inhibition at 120 µg/disc (Bacillus subtilis; read-out: IZ) [mm] | zone of inhibition at 120 µg/disc (Amorphotheca resinae) [mm] | zone of inhibition at 120 µg/disc [1] [mm]
1 | C=CCCCCCCCCC[C@@H](O)[C@H](C)NC(C)=O | inactive | inactive | inactive | inactive | inactive | – | – | –
2 | CCCCCCCC/C=C\C[C@@H](O)[C@H](C)N | Active | Active | Active | Active | Active | – | – | –
3 | C=CCCCCCCCCC[C@@H](OC(C)=O)[C@H](C)NC(C)=O [DIACETYL HALAMINOL A] | inactive | inactive | inactive | – | inactive | 7 | – | –
4 | C=CCCCCCCCCC[C@@H](O)[C@H](C)N [HALAMINOL A] | – | – | Active | Active | Active | – | 10 | 10
5 | C=CCCCCCCC[C@@H](O)[C@H](C)N [HALAMINOL B] | – | – | Active | Active | Active | – | 10 | 10
